Results from different studies.
Lines come from different studies, so protocols differ.
Technique: competition with immobilised ligand
RPS6KA5 C-terminal kinase domain: Ribosomal protein S6 kinase alpha-5, C-terminal kinase domain (RPS6KA5, Homo sapiens, UniProt O75582)
RPS6KA5 N-terminal kinase domain: Ribosomal protein S6 kinase alpha-5, N-terminal kinase domain (RPS6KA5, Homo sapiens, UniProt O75582)

Structure (SMILES)	target	test	conditions	remaining binding
O=C(Nc1c[nH]nc1C(=O)NC1CCNCC1)c1cc(F)cc(F)c1	RPS6KA5 C-terminal kinase domain	binding	1 µM	100%
O=C(c1ccc(Nc2ncc(Cl)c(-c3ccc(Cl)s3)n2)cc1)N1CCC(N2CCCC2)CC1	RPS6KA5 C-terminal kinase domain	binding	1 µM	48%
CN(CCCC(F)(F)F)c1nccc(-c2cnn3ncccc23)n1	RPS6KA5 N-terminal kinase domain	binding	1 µM	100%
NS(=O)(=O)c1cc(NC(=O)C2(c3ccccc3Cl)CC2)ccc1Oc1cccc(Cl)c1	RPS6KA5 N-terminal kinase domain	cell-free assay	1 µM	100%
O=C(NCCCN1CCOCC1)c1ccc(Nc2nccc(-c3cc4ccccc4s3)n2)cc1	RPS6KA5 C-terminal kinase domain	binding	1 µM	100%
CCN1CCN(Cc2ccc(C(=O)Nc3ccc(C)c(Oc4ccc5c(c4)CC(=O)N5)c3)cc2C(F)(F)F)CC1	RPS6KA5 N-terminal kinase domain	binding	1 µM	100%
Cc1cnn2ncc(-c3ccnc(N(C)C)n3)c2c1	RPS6KA5 N-terminal kinase domain	binding	1 µM	100%
COc1cnc(Nc2cccc(S(N)(=O)=O)c2)nc1N1CCN(c2ccccc2)CC1	RPS6KA5 N-terminal kinase domain	binding	1 µM	92%
C=CC(=O)N1CCC(C(=O)NCC(=O)N2CCN(c3nc(-c4cnc(N)nc4C(F)F)nc(N4CCOCC4)n3)CC2)CC1	RPS6KA5 N-terminal kinase domain	binding	1 µM	100%
CNC(=O)[C@@H]1CC[C@@H](n2c(-c3ccc4cnccc4c3)nc3ccc(C(=O)NCc4cccc(C(N)=O)c4)cc32)C1	RPS6KA5 C-terminal kinase domain	binding	1 µM	100%
O=C(NCCCN1CCOCC1)c1ccc(Nc2ncc(Cl)c(-c3ccc(Cl)s3)n2)cc1	RPS6KA5 N-terminal kinase domain	binding	1 µM	100%
O=C(NCC1CCOCC1)c1n[nH]cc1NC(=O)c1c(F)cccc1F	RPS6KA5 N-terminal kinase domain	binding	1 µM	79%
c1ccc(N2CCN(Cc3nc4ccccc4[nH]3)CC2)nc1	RPS6KA5 C-terminal kinase domain	binding	1 µM	100%
COc1ncc2cc3ccccc3nc2c1C#N	RPS6KA5 C-terminal kinase domain	cell-free assay	5 µM	88%
N[C@H]1CCN(c2nccc(-c3cnn4ncccc34)n2)C1	RPS6KA5 N-terminal kinase domain	binding	1 µM	100%
O=C(O)c1cc(-c2ccc(C3CCNCC3)cc2)c2ccc(-c3ccc(C(F)(F)F)cc3)cc2c1	RPS6KA5 C-terminal kinase domain	cell-free assay	1 µM	100%

Structure (SMILES)	target	test	conditions	remaining binding
O=C(c1ccc(Nc2ncc(Cl)c(-c3cc4ccccc4s3)n2)cc1)N1CCC(N2CCCC2)CC1	RPS6KA5 C-terminal kinase domain	binding	1 µM	54%
CN(C)c1ncc(F)c(-c2cnn3ncccc23)n1	RPS6KA5 N-terminal kinase domain	binding	1 µM	98%
Cc1noc([C@H]2C[C@@H](c3ccc(C(F)(F)F)cc3)CN(C(=O)N3CCS(=O)(=O)C3)C2)n1	RPS6KA5 C-terminal kinase domain	cell-free assay	1 µM	100%
c1cncc(-c2cccc(Nc3nccc(NC4CCCCC4)n3)c2)c1	RPS6KA5 N-terminal kinase domain	binding	10 µM	100%
c1cnn2ncc(-c3ccnc(N4CCC45COC5)n3)c2c1	RPS6KA5 N-terminal kinase domain	binding	1 µM	100%
CSc1cccnc1N1CCN(Cc2nc3ccccc3[nH]2)CC1	RPS6KA5 C-terminal kinase domain	cell-free assay	1 µM	100%
COc1ccnn2ncc(-c3ccnc(N(C)C)n3)c12	RPS6KA5 C-terminal kinase domain	binding	1 µM	100%
Cc1cnc(Nc2ccc(C(=O)N3CCC(N4CCCC4)CC3)cc2)nc1-c1cc2ccccc2s1	RPS6KA5 N-terminal kinase domain	binding	1 µM	100%
CC(=O)N1CCC(c2ccc(C(=O)NC3=NCCN3)cc2C(F)(F)F)CC1	RPS6KA5 N-terminal kinase domain	cell-free assay	1 µM	100%
Nc1ncc2c(n1)-c1c([nH]c3ccc(C#CC4CC4)cc13)CCCC2	RPS6KA5 C-terminal kinase domain	binding	1 µM	100%
O=C(c1ccc(Nc2nccc(-c3cc4ccccc4s3)n2)cc1)N1CCC(N2CCCC2)CC1	RPS6KA5 C-terminal kinase domain	binding	1 µM	86%
C[C@@H](c1ccc(-n2cnc3c(N)ncnc32)cc1)N1CCc2nn(C)c(Cc3ccccc3)c2C1=O	RPS6KA5 C-terminal kinase domain	binding	0.1 µM	92%
CN([C@@H]1CCc2c(CC(=O)O)c3cc(S(C)(=O)=O)ccc3n2C1)S(=O)(=O)c1ccc(F)cc1	RPS6KA5 N-terminal kinase domain	cell-free assay	1 µM	85%
COc1cnc(Nc2cccc(S(N)(=O)=O)c2)nc1N1CCN(c2ccccc2)C(=O)C1	RPS6KA5 N-terminal kinase domain	binding	1 µM	99%
Cn1nc(C(=O)NCc2ccc(C(=O)O)cc2)cc1-c1ccc2[nH]ccc2c1	RPS6KA5 N-terminal kinase domain	cell-free assay	0.1 µM	76%
F[C@@H]1CCN(c2nccc(-c3cnn4ncccc34)n2)C1	RPS6KA5 C-terminal kinase domain	binding	1 µM	73%
